Measurements from ChEMBL document CHEMBL2331335, “Synthesis of hemslecin A derivatives: a new class of hepatitis B virus inhibitors” (Bioorg Med Chem Lett, 2013).

Experiments:
[1] = Selectivity index, ratio of CC50 for human HepG2.2.15 cells to IC50 for HBV infected in human HepG2.2.15 cells assessed as inhibition of viral DNA replication; format: functional
Summary of the method: (§1)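 Selectivity index was calculated as CC50 (HepG 2.2.15 cytotoxicity) divided by IC50 for the given marker (HBV DNA replication, HBeAg or HBsAg), all measured in HepG 2.2.15 cells.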

Hepatitis B virus [2] = assay: Antiviral activity against HBV infected in human HepG2.2.15 cells assessed as inhibition of viral e antigen production; format: functional, organism-based; conditions: HepG2 2.2.15
Summary of the method: (§2)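 Assayed in HBV-producing HepG 2.2.15 cells, with tenofovir as positive control. HBsAg, HBeAg and HBV DNA replication were each measured, and IC50 was taken as the compound concentration giving 50% inhibition of the given marker.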

[3] = Selectivity index, ratio of CC50 for human HepG2.2.15 cells to IC50 for HBV infected in human HepG2.2.15 cells assessed as inhibition of viral surface antigen production; format: functional; summary of the method: as §1
Hepatitis B virus [4] = assay: Antiviral activity against HBV infected in human HepG2.2.15 cells assessed as inhibition of viral DNA replication; format: functional, organism-based; conditions: HepG2 2.2.15; summary of the method: as §2
[5] = Cytotoxicity against human HepG2.2.15 cells; format: cell-based, HepG2 2.2.15
Summary of the method: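 Cytotoxicity was tested in HepG 2.2.15 cells alongside the anti-HBV assay. CC50 was taken as the compound concentration required to destroy 50% of the cells.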

[6] = Selectivity index, ratio of CC50 for human HepG2.2.15 cells to IC50 for HBV infected in human HepG2.2.15 cells assessed as inhibition of viral e antigen production; format: functional; summary of the method: as §1
Hepatitis B virus [7] = assay: Antiviral activity against HBV infected in human HepG2.2.15 cells assessed as inhibition of viral surface antigen production; format: functional, organism-based; conditions: HepG2 2.2.15; summary of the method: as §2

| SMILES | Ratio CC50/IC50 [1] | IC50 (Hepatitis B virus [2]) [µM] | Ratio CC50/IC50 [3] | IC50 (Hepatitis B virus [4]) [µM] | CC50 [5] [µM] | Ratio CC50/IC50 [6] | IC50 (Hepatitis B virus [7]) [µM] |
| --- | --- | --- | --- | --- | --- | --- | --- |
| CC(=O)O[C@@H]1[C@@H](O)C[C@@H]2C(=CC[C@@H]3[C@@]2(C)C(=O)C[C@]2(C)[C@@H]([C@@](C)(O)C(=O)CCC(C)(C)OC(C)=O)[C@H](O)C[C@@]32C)C1(C)C | 89.7 | > 254 | 1.3 | 2.8 | 254 | <1 | 190 |
| CC(=O)O[C@H]1C[C@@H]2C(=CC[C@@H]3[C@@]2(C)C(=O)C[C@]2(C)[C@@H]([C@@](C)(O)C(=O)CCC(C)(C)OC(C)=O)[C@H](O)C[C@@]32C)C(C)(C)[C@@H]1OC(C)=O | 55.6 | 46.7 | 24.3 | 9.8 | 546 | 11.7 | 22.4 |
| CCC(=O)O[C@H]1C[C@@H]2C(=CC[C@@H]3[C@@]2(C)C(=O)C[C@]2(C)[C@@H]([C@@](C)(O)C(=O)CCC(C)(C)OC(C)=O)[C@H](O)C[C@@]32C)C(C)(C)[C@@H]1O | – | 14.4 | 8.1 | 4.7 | 126 | 8.7 | 15.6 |
| CCC(=O)O[C@@H]1[C@@H](O)C[C@@H]2C(=CC[C@@H]3[C@@]2(C)C(=O)C[C@]2(C)[C@@H]([C@@](C)(O)C(=O)CCC(C)(C)OC(C)=O)[C@H](O)C[C@@]32C)C1(C)C | 31.9 | 17 | 5.5 | 3.1 | 100 | 5.9 | 18.4 |
| CCC(=O)O[C@H]1C[C@@H]2C(=CC[C@@H]3[C@@]2(C)C(=O)C[C@]2(C)[C@@H]([C@@](C)(O)C(=O)CCC(C)(C)OC(C)=O)[C@H](O)C[C@@]32C)C(C)(C)[C@@H]1OC(=O)CC | >83.4 | 596 | >60 | 7.2 | > 596 | >1 | 9.9 |
| CCCC(=O)O[C@H]1C[C@@H]2C(=CC[C@@H]3[C@@]2(C)C(=O)C[C@]2(C)[C@@H]([C@@](C)(O)C(=O)CCC(C)(C)OC(C)=O)[C@H](O)C[C@@]32C)C(C)(C)[C@@H]1O | 2 | > 12.4 | <1 | 6.1 | 12.4 | <1 | > 12.4 |
| CCCC(=O)O[C@@H]1[C@@H](O)C[C@@H]2C(=CC[C@@H]3[C@@]2(C)C(=O)C[C@]2(C)[C@@H]([C@@](C)(O)C(=O)CCC(C)(C)OC(C)=O)[C@H](O)C[C@@]32C)C1(C)C | 1.3 | > 6.3 | <1 | 4.7 | 6.3 | <1 | > 6.3 |
| CCC(=O)O[C@H]1C[C@H]2[C@]3(C)C(=O)C[C@]4(C)[C@@H]([C@@](C)(O)C(=O)CCC(C)(C)OC(C)=O)[C@H](OC(=O)CC)C[C@@]4(C)[C@@H]3C[C@H]3O[C@]32C(C)(C)[C@@H]1OC(=O)CC | – | > 1670 | >2.2 | > 1670 | > 1670 | – | 768 |
| CC(=O)OC(C)(C)CCC(=O)[C@](C)(O)[C@H]1[C@H](O)C[C@@]2(C)[C@@H]3C[C@@H](O)[C@]4(OC(=O)c5cccc(Cl)c5)[C@@H](C[C@H](O)[C@@H](O)C4(C)C)[C@]3(C)C(=O)C[C@]12C | 50.9 | 30.9 | 15.3 | 7.2 | 366 | 11.9 | 24 |
| CC(=O)O[C@H]1C[C@H]2[C@]3(C)C(=O)C[C@]4(C)[C@@H]([C@@](C)(O)C(=O)CCC(C)(C)OC(C)=O)[C@H](OC(C)=O)C[C@@]4(C)[C@@H]3C[C@@H](O)[C@@]2(OC(=O)c2cccc(Cl)c2)C(C)(C)[C@@H]1OC(C)=O | – | 327 | >5.9 | > 1050 | > 1050 | >3.2 | 178 |
| CCOCC(=O)O[C@H]1C[C@@H]2C(=CC[C@@H]3[C@@]2(C)C(=O)C[C@]2(C)[C@@H]([C@@](C)(O)C(=O)CCC(C)(C)O)[C@H](OC(=O)COCC)C[C@@]32C)C(C)(C)[C@@H]1OC(=O)COCC | 2.2 | > 184 | 1.8 | 84.6 | 184 | <1 | 101 |
| CCOCC(=O)O[C@H]1C[C@@H]2C(=CC[C@@H]3[C@@]2(C)C(=O)C[C@]2(C)[C@@H]([C@@](C)(O)C(=O)CCC(C)(C)OC(=O)COCC)[C@H](OC(=O)COCC)C[C@@]32C)C(C)(C)[C@@H]1OC(=O)COCC | >17.8 | > 1450 | >6.4 | 81.4 | > 1450 | – | 225 |
| CC(C)(O)CCC(=O)[C@](C)(O)[C@H]1[C@H](O)C[C@@]2(C)[C@@H]3CC=C4[C@@H](C[C@H](O)[C@@H](O)C4(C)C)[C@]3(C)C(=O)C[C@]12C | 1.9 | > 60.6 | <1 | 31.4 | 60.6 | <1 | > 60.6 |
| CC(=O)OC(C)(C)CCC(=O)[C@](C)(O)[C@H]1[C@H](O)C[C@@]2(C)[C@@H]3CC=C4[C@@H](C[C@H](O)[C@@H](O)C4(C)C)[C@]3(C)C(=O)C[C@]12C [HEMSLECIN A] | 5.8 | > 66.2 | <1 | 11.4 | 66.2 | <1 | > 66.2 |
| C[C@H](Cn1cnc2c(N)ncnc21)OCP(=O)(O)O [TENOFOVIR ANHYDROUS] | >3571.4 | – | >1.1 | 0.49 | > 1740 | >1.5 | 1570 |
